Source: ChEMBL document CHEMBL3228025, “Synthesis and analgesic activities of some (4-substituted phenyl-1-piperazinyl)alkyl 2-aminobenzoates and 2-aminonicotinates” (J Med Chem, 1979)

What was measured:
[1] = Acute toxicity in po dosed CD1 mouse after 7 days; format: organism-based; details: in vivo
Outline: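 Male CD1 mice, 20 ± 2 g, oral dosing at 10 mL/kg as an aqueous solution or suspension in 1% Tween 80 in distilled water. At least 10 animals per dose level, observed for 7 days. Oral LD50 calculated by the Litchfield–Wilcoxon method.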

[2] = system: Mus musculus; assay: Analgesic activity in po dosed CD1 mouse assessed as inhibition of acetic acid-induced writhing administered 30 mins prior to acetic acid challenge measured after 15 mins; format: functional
Outline: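 Male CD1 mice, 20 ± 2 g, randomly grouped and dosed orally at several levels (10 mL/kg, 1% Tween 80 vehicle), with at least two groups of six per dose. After 30 min, 0.6% acetic acid was given ip at 10 mL/kg, and writhes were counted per group over 15 min. ED50 (dose halving writhes) was read graphically, with no SEM computed.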

[3] = system: Rattus norvegicus; assay: Antiinflammatory activity in po dosed CD1 rat assessed as inhibition of carrageenan-induced paw edema administered 1 hr prior to carrageenan challenge measured after 3 hrs
[4] = system: Mus musculus; assay: Analgesic activity in po dosed OF1 mouse assessed as dose required to double paw licking reaction time after 30 mins by hot plate test; format: functional; details: 0.5 h
Outline: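 Male OF1 mice, 20 ± 2 g, given oral doses at several levels in 1% Tween 80 at 10 mL/kg, at least 10 per dose. After 30 min each mouse was placed on a metal plate at 56 °C and paw-licking latency was recorded. ED2 (dose doubling latency) was read graphically, with SEM and Dunnett's t versus controls.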

SMILES | LD50 at 168 h [1] | ED50 [2] | ED40 [3] | ED2 [4]
O=C(OCCN1CCN(c2ccccc2)CC1)c1ccccc1Nc1cccc(C(F)(F)F)c1 | > 2000 mg/kg | 400 mg/kg | 100 mg/kg | –
Cc1cccc(Nc2ccccc2C(=O)OCCN2CCN(c3ccccc3)CC2)c1C | 4000 mg/kg | 90 mg/kg | > 50 mg/kg | –
O=C(OCCN1CCN(c2ccccc2)CC1)c1ccccc1Nc1cccc(OC(F)(F)F)c1 | 2000 mg/kg | > 400 mg/kg | 150 mg/kg | –
O=C(OCCN1CCN(c2cccc(Cl)c2)CC1)c1ccccc1Nc1cccc(SC(F)(F)F)c1 | 2000 mg/kg | > 400 mg/kg | > 50 mg/kg | –
O=C(OCCN1CCN(c2cccc(C(F)(F)F)c2)CC1)c1ccccc1Nc1cccc(SC(F)(F)F)c1 | > 4000 mg/kg | 300 mg/kg | > 50 mg/kg | –
O=C(OCCN1CCN(c2cccc(C(F)(F)F)c2)CC1)c1cccnc1Nc1cccc(SC(F)(F)F)c1 | > 4000 mg/kg | 250 mg/kg | > 50 mg/kg | –
O=C(OCCN1CCN(c2cccc(Cl)c2)CC1)c1cccnc1Nc1cccc(SC(F)(F)F)c1 | > 4000 mg/kg | 100 mg/kg | > 300 mg/kg | –
Cc1c(Cl)cccc1Nc1ncccc1C(=O)OCCN1CCN(c2cccc(C(F)(F)F)c2)CC1 | > 4000 mg/kg | 200 mg/kg | > 100 mg/kg | –
CC(CN1CCN(c2ccccc2)CC1)OC(=O)c1ccccc1Nc1ccnc2cc(Cl)ccc12 (stereo not given) | > 2000 mg/kg | 63 mg/kg | 300 mg/kg | 200 mg/kg
O=C(OCCCN1CCN(c2ccccc2)CC1)c1ccccc1Nc1ccnc2cc(Cl)ccc12 | 2000 mg/kg | 60 mg/kg | 50 mg/kg | 250 mg/kg
O=C(OCCN1CCN(c2ccccc2)CC1)c1ccccc1Nc1ccnc2cc(Cl)ccc12 | 4250 mg/kg | 75 mg/kg | 120 mg/kg | 200 mg/kg
Cc1cc(Nc2ccccc2C(=O)OCCN2CCN(c3ccccc3)CC2)c2ccc(Cl)cc2n1 | 4000 mg/kg | 110 mg/kg | > 200 mg/kg | 300 mg/kg
COc1ccc(N2CCN(CCOC(=O)c3ccccc3Nc3ccnc4cc(Cl)ccc34)CC2)cc1 | – | 200 mg/kg | 45 mg/kg | > 300 mg/kg
Cc1ccc(C)c(N2CCN(CCOC(=O)c3ccccc3Nc3ccnc4cc(Cl)ccc34)CC2)c1 | 4000 mg/kg | 22 mg/kg | 120 mg/kg | 300 mg/kg
Cc1ccc(Cl)cc1N1CCN(CCOC(=O)c2ccccc2Nc2ccnc3cc(Cl)ccc23)CC1 | > 4000 mg/kg | 15 mg/kg | 30 mg/kg | > 300 mg/kg
O=C(OCCN1CCN(c2ccc(Cl)cc2)CC1)c1ccccc1Nc1ccnc2cc(Cl)ccc12 | > 2000 mg/kg | 80 mg/kg | 100 mg/kg | > 300 mg/kg
O=C(OCCN1CCN(c2cccc(Cl)c2)CC1)c1ccccc1Nc1ccnc2cc(Cl)ccc12 | 4000 mg/kg | 10 mg/kg | > 100 mg/kg | 60 mg/kg
O=C(OCCN1CCN(c2cccc(C(F)(F)F)c2)CC1)c1ccccc1Nc1ccnc2cc(Cl)ccc12 | – | 24 mg/kg | 40 mg/kg | 150 mg/kg
O=C(OCCN1CCN(c2cccc(OC(F)(F)F)c2)CC1)c1ccccc1Nc1ccnc2cc(Cl)ccc12 | 4000 mg/kg | 120 mg/kg | 50 mg/kg | > 300 mg/kg
O=C(OCCN1CCN(c2cccc(SC(F)(F)F)c2)CC1)c1ccccc1Nc1ccnc2cc(Cl)ccc12 | 3000 mg/kg | 120 mg/kg | 30 mg/kg | 200 mg/kg
O=C(OCCN1CCN(c2ccccc2)CC1)c1ccccc1Nc1ccnc2c(Cl)cccc12 | > 4000 mg/kg | 80 mg/kg | 300 mg/kg | > 250 mg/kg

SMILES | LD50 at 168 h [1] | ED50 [2] | ED40 [3] | ED2 [4]
O=C(OCCN1CCN(c2ccccc2)CC1)c1ccccc1Nc1ccnc2cc(C(F)(F)F)ccc12 | 2500 mg/kg | 30 mg/kg | 40 mg/kg | 300 mg/kg
O=C(OCCN1CCN(c2cccc(Cl)c2)CC1)c1ccccc1Nc1ccnc2cc(C(F)(F)F)ccc12 | > 4000 mg/kg | 9 mg/kg | 30 mg/kg | 150 mg/kg
O=C(OCCN1CCN(c2cccc(OC(F)(F)F)c2)CC1)c1ccccc1Nc1ccnc2cc(C(F)(F)F)ccc12 | 3500 mg/kg | 20 mg/kg | 50 mg/kg | > 300 mg/kg
O=C(OCCN1CCN(c2cccc(SC(F)(F)F)c2)CC1)c1ccccc1Nc1ccnc2cc(C(F)(F)F)ccc12 | 3750 mg/kg | 8 mg/kg | 30 mg/kg | > 300 mg/kg
O=C(OCCN1CCN(c2cc(C(F)(F)F)cc(C(F)(F)F)c2)CC1)c1ccccc1Nc1ccnc2cc(C(F)(F)F)ccc12 | 4000 mg/kg | 20 mg/kg | 80 mg/kg | > 300 mg/kg
Cc1ccc(Cl)cc1N1CCN(CCOC(=O)c2ccccc2Nc2ccnc3cc(C(F)(F)F)ccc23)CC1 | 3000 mg/kg | 20 mg/kg | 65 mg/kg | > 300 mg/kg
O=C(OCCN1CCN(c2ccccc2)CC1)c1ccccc1Nc1ccnc2c(C(F)(F)F)cccc12 | 3000 mg/kg | 35 mg/kg | 64 mg/kg | > 300 mg/kg
O=C(OCCN1CCN(c2cccc(Cl)c2)CC1)c1ccccc1Nc1ccnc2c(C(F)(F)F)cccc12 | > 3000 mg/kg | 18 mg/kg | 100 mg/kg | > 300 mg/kg
O=C(OCCN1CCN(c2cccc(C(F)(F)F)c2)CC1)c1ccccc1Nc1ccnc2c(C(F)(F)F)cccc12 | > 3000 mg/kg | 40 mg/kg | 120 mg/kg | 100 mg/kg
O=C(OCCN1CCN(c2cccc(SC(F)(F)F)c2)CC1)c1ccccc1Nc1ccnc2c(C(F)(F)F)cccc12 | > 3000 mg/kg | 6 mg/kg | > 100 mg/kg | 200 mg/kg
O=C(OCCN1CCN(c2ccccc2)CC1)c1ccccc1Nc1ccnc2cc(SC(F)(F)F)ccc12 | – | 9 mg/kg | 100 mg/kg | 300 mg/kg
O=C(OCCN1CCN(c2cccc(SC(F)(F)F)c2)CC1)c1ccccc1Nc1ccnc2cc(SC(F)(F)F)ccc12 | – | 60 mg/kg | 180 mg/kg | 200 mg/kg
O=C(OCCN1CCN(c2ccccc2)CC1)c1ccccc1Nc1ccnc2cc(OC(F)(F)F)ccc12 | 1300 mg/kg | 24 mg/kg | 40 mg/kg | 300 mg/kg
O=C(OCCN1CCN(c2cccc(Cl)c2)CC1)c1ccccc1Nc1ccnc2cc(OC(F)(F)F)ccc12 | 4000 mg/kg | 20 mg/kg | 85 mg/kg | 300 mg/kg
O=C(OCCN1CCN(c2cccc(C(F)(F)F)c2)CC1)c1ccccc1Nc1ccnc2cc(OC(F)(F)F)ccc12 | 1500 mg/kg | 20 mg/kg | 43 mg/kg | 150 mg/kg
O=C(OCCN1CCN(c2cccc(OC(F)(F)F)c2)CC1)c1ccccc1Nc1ccnc2cc(OC(F)(F)F)ccc12 | 3500 mg/kg | 70 mg/kg | 75 mg/kg | > 300 mg/kg
O=C(O)c1ccccc1Nc1ccnc2cc(C(F)(F)F)ccc12 | 1000 mg/kg | 18 mg/kg | – | > 600 mg/kg
Cc1c(N(C)C)c(=O)n(-c2ccccc2)n1C [AMINOPYRINE] | 800 mg/kg | 40 mg/kg | 60 mg/kg | 250 mg/kg
O=C(OCCN1CCN(c2cccc(C(F)(F)F)c2)CC1)c1ccccc1Nc1ccnc2cc(C(F)(F)F)ccc12 [ANTRAFENINE] | 4000 mg/kg | 6 mg/kg | 40 mg/kg | 30 mg/kg
O=C(OCC(O)CO)c1ccccc1Nc1ccnc2cc(Cl)ccc12 (stereo not given) [GLAFENINE] | – | 56 mg/kg | 30 mg/kg | > 600 mg/kg
